{"source": "paper PMC5743405", "about": "(International Journal of Oncology, 2017)", "key": {"HCRTR2": {"test_system": "HCRTR2", "test": "PathHunter β-arrestin", "format": "cell-based", "conditions": "antagonist mode, 6 μM", "procedure,_shortened": "(§1)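 Vendor-run (DiscoveRx) PathHunter enzyme fragment complementation. β-Arrestin carries the EA fragment and the receptor carries ED; recruitment restores β-gal activity, read by chemiluminescence (RLU). Agonist % activity = vehicle-subtracted RLU relative to max control ligand (gpcrMAX) or to vehicle (orphanMAX). Antagonist % inhibition = 100% × (1 − vehicle-subtracted sample RLU / vehicle-subtracted EC80 agonist control RLU).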"}, "CHRM1": {"test_system": "CHRM1", "test": "PathHunter β-arrestin", "format": "cell-based", "conditions": "6 μM", "procedure,_shortened": "(§2)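 Engineered cells express the receptor fused to one β-galactosidase fragment (ED) and β-arrestin fused to the complementing fragment (EA). Receptor activation recruits β-arrestin, which restores enzyme activity, and this is read by chemiluminescence (RLU). Agonist % activity is 100% × (test − vehicle)/(maximal control ligand − vehicle). Antagonist mode is challenged with an EC80 control agonist, and % inhibition is 100% × (1 − (test − vehicle)/(EC80 − vehicle)). Hits require >30% activity or >35% inhibition, plus a 3×SD RLU margin.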"}, "AGTRL1": {"test_system": "AGTRL1", "test": "PathHunter β-arrestin", "format": "cell-based", "conditions": "agonist mode, 6 μM", "procedure,_shortened": "(§3)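 β-Arrestin recruitment assay: the enzyme acceptor is fused to β-arrestin and the ED fragment to the GPCR. Recruitment restores β-galactosidase, read by chemiluminescence. % activity = 100% × (test − vehicle)/(max control ligand − vehicle). % inhibition = 100% × (1 − (test − vehicle)/(EC80 control − vehicle)). An agonist hit needs >30% activity and RLU > baseline + 3×SD. An antagonist hit needs >35% inhibition and RLU < EC80 RLU − 3×SD.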"}, "P2RY1": {"test_system": "P2RY1", "test": "PathHunter β-arrestin", "format": "cell-based", "conditions": "6 μM", "procedure,_shortened": "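β-Arrestin recruitment to GPCR read by β-galactosidase fragment complementation and chemiluminescence. Agonist: % = 100 × (test − vehicle)/(max control ligand − vehicle), hit at >30% and RLU > baseline + 3 SD. Antagonist, against EC80 agonist: % inhibition = 100 × (1 − (test − vehicle)/(EC80 − vehicle)), hit at >35% and RLU < EC80 − 3 SD.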"}, "BDKRB1": {"test_system": "BDKRB1", "test": "PathHunter β-arrestin", "format": "cell-based", "conditions": "6 μM", "procedure,_shortened": "as §3"}, "mTOR kinase (mTORC1)": {"test_system": "mTOR kinase (mTORC1)", "conditions": "chondrosarcoma; ref [4],[5]; cited from earlier work"}, "HTR1E": {"test_system": "HTR1E", "test": "PathHunter β-arrestin", "format": "cell-based", "conditions": "6 μM", "procedure,_shortened": "as §1"}, "OPRL1": {"test_system": "OPRL1", "test": "PathHunter β-arrestin", "format": "cell-based", "conditions": "antagonist mode, 6 μM", "procedure,_shortened": "(§4)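 GPCR-ED fusion and β-arrestin-EA fusion; arrestin recruitment restores β-galactosidase, read by chemiluminescence. Antagonist mode uses EC80 agonist challenge. % inhibition = 100 × (1 − (test − vehicle RLU)/(EC80 control − vehicle RLU)). Hit requires >35% inhibition and mean RLU below EC80 RLU − 3 × EC80 SD.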"}, "TLR2": {"test_system": "TLR2", "test": "western blot, JJ012 cells", "format": "cell-based, human", "conditions": "vs untreated control, overnight incubation", "procedure,_shortened": "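JJ012 cells seeded at 1×10^6 cells/ml in 6-well clusters and incubated overnight at 37°C, 5% CO2 with or without test compound. Lysed with protease inhibitor (1:100) and centrifuged at 15,000 × g, 4°C. Protein loaded at 20 μg/lane with reducing agent, run on polyacrylamide gel, transferred to PVDF, probed with rabbit anti-TLR primaries and HRP-linked secondaries.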"}, "EDG5": {"test_system": "EDG5", "test": "PathHunter β-arrestin", "format": "cell-based", "conditions": "6 μM", "procedure,_shortened": "as §2"}, "GPCR receptors": {"test_system": "GPCR receptors", "test": "PathHunter β-arrestin gpcrMAX panel, agonist mode", "format": "cell-based", "conditions": "summary of Table I", "procedure,_shortened": "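β-Arrestin fused to the EA fragment and GPCR fused to the ED fragment; recruitment restores β-galactosidase, read by chemiluminescence. % agonist = 100 × (mean test − mean vehicle)/(mean max control ligand − mean vehicle). Hit requires >30% activity and mean RLU above baseline + 3 × baseline SD.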"}, "NPBWR1": {"test_system": "NPBWR1", "test": "PathHunter β-arrestin", "format": "cell-based", "conditions": "agonist mode, 6 μM", "procedure,_shortened": "as §1"}, "OPRD1": {"test_system": "OPRD1", "test": "PathHunter β-arrestin", "format": "cell-based", "conditions": "antagonist mode, 6 μM", "procedure,_shortened": "as §4"}, "VIPR1": {"test_system": "VIPR1", "test": "PathHunter β-arrestin", "format": "cell-based", "conditions": "antagonist mode, 6 μM"}, "SSTR5": {"test_system": "SSTR5", "test": "PathHunter β-arrestin", "format": "cell-based", "conditions": "agonist mode, 6 μM"}, "HTR1F": {"test_system": "HTR1F", "test": "PathHunter β-arrestin", "format": "cell-based", "conditions": "6 μM", "procedure,_shortened": "as §1"}, "SSTR1": {"test_system": "SSTR1", "test": "PathHunter β-arrestin", "format": "cell-based", "conditions": "agonist mode, 6 μM"}, "CXCR1": {"test_system": "CXCR1", "test": "PathHunter β-arrestin", "format": "cell-based", "conditions": "antagonist mode, 6 μM", "procedure,_shortened": "as §2"}, "GPR119": {"test_system": "GPR119", "test": "PathHunter β-arrestin", "format": "cell-based", "conditions": "6 μM", "procedure,_shortened": "as §1"}, "[1]": {"conditions": "ref [61]; cited from earlier work"}, "C3AR1": {"test_system": "C3AR1", "test": "PathHunter β-arrestin", "format": "cell-based", "conditions": "antagonist mode, 6 μM", "procedure,_shortened": "as §3"}, "CXCR2": {"test_system": "CXCR2", "test": "PathHunter β-arrestin", "format": "cell-based", "conditions": "6 μM", "procedure,_shortened": "as §2"}, "ADRA2B": {"test_system": "ADRA2B", "test": "PathHunter β-arrestin", "format": "cell-based", "conditions": "antagonist mode, 6 μM", "procedure,_shortened": "as §3"}, "NTSR1": {"test_system": "NTSR1", "test": "PathHunter β-arrestin", "format": "cell-based", "conditions": "antagonist mode, 6 μM", "procedure,_shortened": "as §4"}, "C5L2": {"test_system": "C5L2", "test": "PathHunter β-arrestin", "format": "cell-based", "conditions": "antagonist mode, 6 μM", "procedure,_shortened": "as §3"}, "MRGPRX2": {"test_system": "MRGPRX2", "test": "PathHunter β-arrestin", "format": "cell-based", "conditions": "antagonist mode, 6 μM", "procedure,_shortened": "as §1"}, "HRH3": {"test_system": "HRH3", "test": "PathHunter β-arrestin", "format": "cell-based", "conditions": "6 μM", "procedure,_shortened": "as §1"}, "CMKLR1": {"test_system": "CMKLR1", "test": "PathHunter β-arrestin", "format": "cell-based", "conditions": "antagonist mode, 6 μM", "procedure,_shortened": "as §2"}, "CCR2": {"test_system": "CCR2", "test": "PathHunter β-arrestin", "format": "cell-based", "conditions": "antagonist mode, 6 μM", "procedure,_shortened": "as §3"}, "DRD2L": {"test_system": "DRD2L", "test": "PathHunter β-arrestin", "format": "cell-based", "conditions": "antagonist mode, 6 μM", "procedure,_shortened": "as §2"}, "MTNR1A": {"test_system": "MTNR1A", "test": "PathHunter β-arrestin", "format": "cell-based", "conditions": "6 μM", "procedure,_shortened": "as §1"}, "AVPR1B": {"test_system": "AVPR1B", "test": "PathHunter β-arrestin", "format": "cell-based", "conditions": "antagonist mode, 6 μM", "procedure,_shortened": "as §3"}}, "note": "Entries after “also recorded” stand apart in the source; their conditions may differ.", "data": [{"substance": "Proline rich polypeptide 1 [PRP-1]", "values": [{"measurement": "% Inhibition", "setting": "HCRTR2", "result": "−1", "unit": "%"}, {"measurement": "% Activity", "setting": "CHRM1; agonist mode", "result": 1, "unit": "%"}, {"measurement": "% Inhibition", "setting": "CHRM1; antagonist mode", "result": "−12", "unit": "%"}, {"measurement": "% Activity", "setting": "AGTRL1", "result": 1, "unit": "%"}, {"measurement": "% Activity", "setting": "P2RY1; agonist mode", "result": "−1", "unit": "%"}, {"measurement": "% Inhibition", "setting": "P2RY1; antagonist mode", "result": 1, "unit": "%"}, {"measurement": "% Activity", "setting": "BDKRB1; agonist mode", "result": 1, "unit": "%"}, {"measurement": "% Inhibition", "setting": "BDKRB1; antagonist mode", "result": "−8", "unit": "%"}, {"measurement": "mTOR kinase (mTORC1) inhibition", "setting": "mTOR kinase (mTORC1)", "result": "mTOR kinase (mTORC1) inhibitor in chondrosarcoma"}, {"measurement": "% Activity", "setting": "HTR1E; agonist mode", "result": 3, "unit": "%"}, {"measurement": "% Inhibition", "setting": "HTR1E; antagonist mode", "result": 5, "unit": "%"}, {"measurement": "% Inhibition", "setting": "OPRL1", "result": "−7", "unit": "%"}, {"measurement": "protein expression", "setting": "TLR2", "result": "strong upregulation; also recorded: upregulated protein expression of TLR1 and TLR2 in dose-dependent manner"}, {"measurement": "% Activity", "setting": "EDG5; agonist mode", "result": 1, "unit": "%"}, {"measurement": "% Inhibition", "setting": "EDG5; antagonist mode", "result": "−8", "unit": "%"}, {"measurement": "GPCR coupling, agonist mode", "setting": "GPCR receptors", "result": "no indication that PRP-1 was G protein coupled"}, {"measurement": "% Activity", "setting": "NPBWR1", "result": 3, "unit": "%"}, {"measurement": "% Inhibition", "setting": "OPRD1", "result": "−2", "unit": "%"}, {"measurement": "% Inhibition", "setting": "VIPR1", "result": "−9", "unit": "%"}, {"measurement": "% Activity", "setting": "SSTR5", "result": 1, "unit": "%"}, {"measurement": "% Activity", "setting": "HTR1F; agonist mode", "result": 2, "unit": "%"}, {"measurement": "% Inhibition", "setting": "HTR1F; antagonist mode", "result": 2, "unit": "%"}, {"measurement": "% Activity", "setting": "SSTR1", "result": "−3", "unit": "%"}, {"measurement": "% Inhibition", "setting": "CXCR1", "result": "−1", "unit": "%"}, {"measurement": "% Activity", "setting": "GPR119; agonist mode", "result": 3, "unit": "%"}, {"measurement": "% Inhibition", "setting": "GPR119; antagonist mode", "result": "−1", "unit": "%"}, {"measurement": "antibacterial properties", "setting": "[1]", "result": "antibacterial properties"}, {"measurement": "% Inhibition", "setting": "C3AR1", "result": "−2", "unit": "%"}, {"measurement": "% Activity", "setting": "CXCR2; agonist mode", "result": 1, "unit": "%"}, {"measurement": "% Inhibition", "setting": "CXCR2; antagonist mode", "result": "−3", "unit": "%"}, {"measurement": "% Inhibition", "setting": "ADRA2B", "result": 2, "unit": "%"}, {"measurement": "% Inhibition", "setting": "NTSR1", "result": "−1", "unit": "%"}, {"measurement": "% Inhibition", "setting": "C5L2", "result": "−5", "unit": "%"}, {"measurement": "% Inhibition", "setting": "MRGPRX2", "result": "−8", "unit": "%"}, {"measurement": "% Activity", "setting": "HRH3; agonist mode", "result": 2, "unit": "%"}, {"measurement": "% Inhibition", "setting": "HRH3; antagonist mode", "result": "−6", "unit": "%"}, {"measurement": "% Inhibition", "setting": "CMKLR1", "result": "−2", "unit": "%"}, {"measurement": "% Inhibition", "setting": "CCR2", "result": "−3", "unit": "%"}, {"measurement": "% Inhibition", "setting": "DRD2L", "result": 2, "unit": "%"}, {"measurement": "% Activity", "setting": "MTNR1A; agonist mode", "result": 2, "unit": "%"}, {"measurement": "% Inhibition", "setting": "MTNR1A; antagonist mode", "result": "−9", "unit": "%"}, {"measurement": "% Inhibition", "setting": "AVPR1B", "result": "−2", "unit": "%"}]}]}
